Activity calls are given as the source filed them. No cut-off for these calls is given here.
What was measured:
[1] = tested on: ASPC1; experiment: Antiproliferative activity against human AsPC1 cells harboring KRAS G12D mutant after 72 hrs by CellTiter-Glo assay; type: functional, cell-based; details: ASPC1, 72 h
[2] = tested on: BaF3; experiment: Antiproliferative activity against mouse BA/F3 cells after 72 hrs by CellTiter-Glo assay; type: cell-based; details: BaF3, 72 h
[3] = tested on: BaF3; experiment: Antiproliferative activity against mouse BA/F3 cells harboring KRAS G12D mutant after 72 hrs by CellTiter-Glo assay; type: functional, cell-based; details: BaF3, 72 h
[4] = tested on: BaF3; experiment: Antiproliferative activity against mouse BA/F3 cells harboring KRAS G12D mutant after 72 hrs in presence of IL-3 by CellTiter-Glo assay; type: functional, cell-based; details: BaF3, 72 h
[5] = tested on: SW-620; experiment: Antiproliferative activity against human SW620 cells harboring KRAS G12V mutant after 72 hrs by CellTiter-Glo assay; type: functional, cell-based; details: SW-620, 72 h
[6] = tested on: NCI-H23; experiment: Antiproliferative activity against human NCI-H23 cells harboring KRAS G12C mutant after 72 hrs by CellTiter-Glo assay; type: functional, cell-based; details: for IC50: NCI-H23, 72 h
Summary of the method: (§1)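 NCI-H23 or NCI-H358 cells seeded at 2000 cells/well and grown 48 h before drug. Varying doses were added and cells incubated 72 h. Viability was read as CellTiter-Glo luminescence, and growth-inhibition IC50 was calculated from dose-response curves.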

[7] = Antiproliferative activity against human SW156 cells harboring wild type KRAS after 72 hrs by CellTiter-Glo assay; type: functional, cell-based
[8] = tested on: SK-CO-1; experiment: Antiproliferative activity against human SKCO1 cells harboring KRAS G12V mutant after 72 hrs by CellTiter-Glo assay; type: functional, cell-based; details: SK-CO-1, 72 h
[9] = target: T1, Mitogen-activated protein kinase kinase kinase 7 (Homo sapiens, UniProt O43318); experiment: Inhibition of TAK1 (unknown origin) by LanthaScreen assay
T1 sequence (O43318 whole entry): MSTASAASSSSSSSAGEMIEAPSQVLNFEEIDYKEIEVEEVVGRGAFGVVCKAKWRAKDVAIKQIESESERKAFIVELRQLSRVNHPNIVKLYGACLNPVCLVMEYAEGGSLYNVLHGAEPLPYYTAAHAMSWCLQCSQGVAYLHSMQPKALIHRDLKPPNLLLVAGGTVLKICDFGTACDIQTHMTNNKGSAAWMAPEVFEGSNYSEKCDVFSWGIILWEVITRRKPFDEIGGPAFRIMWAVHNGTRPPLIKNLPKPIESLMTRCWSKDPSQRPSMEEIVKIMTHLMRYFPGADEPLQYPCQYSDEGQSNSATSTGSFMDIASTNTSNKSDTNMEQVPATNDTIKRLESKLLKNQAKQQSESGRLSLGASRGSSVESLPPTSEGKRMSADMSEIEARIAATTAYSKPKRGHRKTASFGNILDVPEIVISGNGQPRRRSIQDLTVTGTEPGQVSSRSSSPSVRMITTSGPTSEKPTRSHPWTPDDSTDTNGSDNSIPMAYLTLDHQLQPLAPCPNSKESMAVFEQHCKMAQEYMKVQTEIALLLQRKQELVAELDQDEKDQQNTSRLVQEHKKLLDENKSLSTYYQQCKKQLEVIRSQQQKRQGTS

[10] = Increase in secretion of basic-FGF in TNFalpha activated RA patient-derived synovial fibroblasts at 0.6 to 3 uM preincubated for 3 hrs followed by TNFalpha stimulation measured after 18 hrs by sandwich immunoassay; details: human
Summary of the method: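 Primary RA patient synovial fibroblasts (donor RA2159) were seeded at 1000 cells/well, grown about 24 h, then starved overnight and again about 4 h in basal medium with 0.1% BSA. Cells were pre-incubated 3 h with inhibitor (0.6 or 3 μM) or DMSO, then stimulated 18 h with 10 ng/mL TNFα. Paired wells were pooled, in biological duplicate. Pooled supernatants were diluted 1:3 and read on Luminex bead sandwich immunoassays, with mock-medium background and spiked-ligand controls.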

[11] = target: T2, Mitogen-activated protein kinase kinase kinase 7 (Homo sapiens) (UniProt O43318); experiment: Inhibition of TAK1 in RA patient-derived synovial fibroblasts assessed as inhibition of poly(I:C)-induced cytokine secretion at 3 uM preincubated for 3 hrs followed by poly(I:C) stimulation measured after 18 hrs by sandwich immunoassay
T2 sequence (whole entry): T1 sequence (O43318 whole entry)
Summary of the method: (§2)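 Primary RA synovial fibroblasts (donor RA2159) seeded 1000 cells/well and grown ~24 h at 37 °C, 5% CO2. Starved overnight in basal medium, then ~4 h in basal medium with 0.1% BSA. Two adjacent wells pooled per replicate, in biological duplicate. Supernatants diluted 1:3 and run on Luminex 27-plex/21-plex sandwich immunoassays for 48 analytes, with spiked-ligand and mock-supernatant background controls.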

[12] = tested on: PANC-1; experiment: Antiproliferative activity against human PANC1 cells harboring KRAS G12D mutant after 72 hrs by CellTiter-Glo assay; type: functional, cell-based; details: PANC-1, 72 h
[13] = Antiproliferative activity against human URMC6 cells harboring wild type KRAS after 72 hrs by CellTiter-Glo assay; type: functional, cell-based
[14] = target: T2, Mitogen-activated protein kinase kinase kinase 7 (Homo sapiens); experiment: Inhibition of TAK1 in RA patient-derived synovial fibroblasts assessed as inhibition of IL-1alpha-induced cytokine secretion at 3 uM preincubated for 3 hrs followed by IL-1alpha stimulation measured after 18 hrs by sandwich immunoassay; summary of the method: as §2
[15] = target: T2, Mitogen-activated protein kinase kinase kinase 7 (Homo sapiens); experiment: Inhibition of TAK1 in RA patient-derived synovial fibroblasts assessed as inhibition of TNFalpha-induced cytokine secretion at 3 uM preincubated for 3 hrs followed by TNFalpha stimulation measured after 18 hrs by sandwich immunoassay; summary of the method: as §2
[16] = target: T2, Mitogen-activated protein kinase kinase kinase 7 (Homo sapiens); experiment: Inhibition of biotin-labeled N-(2-(2-(2-(2-(4-(4-((4-((2-Acrylamidophenyl)amino)-5-chloropyrimidin-2-yl)amino)phenyl)piperazin-1-yl)ethoxy)ethoxy)ethoxy)ethyl)-5-((3aS,4S,6aR)-2-oxohexahydro-1H-thieno[3,4-d]imidazol-4-yl)pentanamide probe binding to TAK1 in human NCI-H358 cells at 10 uM after 6 hrs by immunoblot based competitive pull down assay; type: cell-based
Summary of the method: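 H358 cells given 1 or 10 μM compound for 6 h, medium removed, cells rinsed twice with cold PBS and lysed in MPER buffer. Lysates incubated overnight at 4 °C with 1 μM biotinylated covalent probe, captured on streptavidin beads, and TAK1 recovery assessed by immunoblotting with anti-TAK1 antibody.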

[17] = tested on: MOLM-14; experiment: Antiproliferative activity against human MOLM14 cells harboring FLT3-ITD mutant at […] to […] nM after 72 hrs by CellTiter-Glo assay; type: functional, cell-based
[18] = tested on: U-937; experiment: Antiproliferative activity against human U937 cells at […] to […] nM after 72 hrs by CellTiter-Glo assay; type: functional, cell-based
[19] = tested on: NALM-6; experiment: Antiproliferative activity against human NALM6 cells harboring NARS A146T mutant at […] to […] nM after 72 hrs by CellTiter-Glo assay; type: functional, cell-based
[20] = tested on: HEL; experiment: Antiproliferative activity against human HEL cells at […] to […] nM after 72 hrs by CellTiter-Glo assay; type: functional, cell-based
[21] = tested on: BaF3; experiment: Antiproliferative activity against mouse BA/F3 cells harboring NRAS G12D mutant after 72 hrs in presence of IL-3 by CellTiter-Glo assay; type: functional, cell-based; details: BaF3, 72 h
Summary of the method: (§3)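 Ba/F3 parental or RAS-transformed cells were seeded at 1000 viable cells/well, without or with IL-3 as the line states, at 37 °C and 5% CO2. After 4 h, nine four-fold serial dilutions were added in triplicate (final 0.5–30,000 nM, 0.3% DMSO). DMSO wells served as 100% viability.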

[22] = tested on: BaF3; experiment: Antiproliferative activity against mouse BA/F3 cells harboring NRAS G12D mutant after 72 hrs by CellTiter-Glo assay; type: functional, cell-based; details: BaF3, 72 h; summary of the method: as §3
[23] = tested on: NCI-H358; experiment: Antiproliferative activity against human NCI-H358 cells harboring KRAS G12C mutant after 72 hrs by CellTiter-Glo assay; type: functional, cell-based; summary of the method: as §1

Row | Compound | IC50 [2] | IC50 [3] | IC50 [4] | IC50 [9] | other results
1 | CC(C)Nc1cc(-c2c[nH]c(C(=O)N[C@H](CO)c3cccc(Cl)c3)c2)c(Cl)cn1 [ULIXERTINIB] | 2230 nM | 468 nM | 8610 nM |  | IC50 [1]: 849 nM; IC50 [5]: 499 nM; IC50 [6]: 1000 nM; IC50 [7]: 1240 nM; IC50 [8]: 356 nM
2 | C=CC(=O)Nc1ccccc1Sc1nc(Nc2ccc(N3CCN(C)CC3)cc2)ncc1Cl | 838 nM | 962 nM | 763 nM | 83 nM | 
3 | C=CC(=O)Nc1ccccc1Oc1nc(Nc2ccc(N3CCN(C)CC3)cc2)nc(N)c1Cl |  |  | 3530 nM | 2750 nM | 
4 | CCN1CCN(Cc2ccc(NC(=O)c3ccc(C)c(Oc4ccnc5[nH]ccc45)c3)cc2C(F)(F)F)CC1 |  |  |  |  | Activity [10]: Non-Toxic
5 | CCC(=O)Nc1ccccc1Oc1nc(Nc2ccc(N3CCN(C)CC3)cc2)ncc1Cl |  | 191 nM | 60 nM |  | inhibition [11]: inactive; IC50 [1]: 2700 nM; IC50 [12]: 1360 nM; IC50 [13]: 444 nM; IC50 [5]: 707 nM; inhibition [14]: inactive; inhibition [15]: inactive; IC50 [7]: 3730 nM; IC50 [8]: 213 nM; inhibition [16]: inactive
6 | CCC(=O)Nc1ccccc1Oc1nc(Nc2cnn(CCOC)c2)ncc1Cl | 2080 nM | 923 nM | 3600 nM | 1230 nM | inhibition [11]: inactive; IC50 [1]: 5020 nM; IC50 [13]: 1490 nM; Activity [17]: Active; IC50 [5]: 1650 nM; inhibition [14]: inactive; inhibition [15]: inactive; Activity [18]: Active; IC50 [8]: 2620 nM; inhibition [16]: inactive
7 | C=CC(=O)Nc1cc(NC(C)=O)ccc1Nc1nc(Nc2ccc(N3CCN(C)CC3)cc2)ncc1Cl |  | 1350 nM | 3730 nM | 1640 nM | 
8 | C=CC(=O)Nc1ccccc1Oc1nc(Nc2cnn(C(F)F)c2)ncc1Cl | 539 nM | 67 nM | 414 nM | 7 nM | Activity [17]: Active; Activity [19]: inactive; Activity [20]: inactive; IC50 [21]: 277 nM; Activity [18]: Active; IC50 [22]: 92 nM; inhibition [16]: Active
9 | C=CC(=O)Nc1ccccc1Oc1nc(Nc2ccc(N3CCN(C)CC3)cc2)ncc1C1CC1 | 1340 nM | 181 nM | 1190 nM | 57 nM | 
10 | C=CC(=O)Oc1ccccc1Nc1nc(Nc2cccc(N3CCN(C(C)=O)CC3)c2)ncc1Cl |  | 280 nM | 460 nM | 1.7 nM | 
11 | C=CC(=O)Nc1ccccc1Oc1nc(Nc2ccc(N3CCN(C)CC3)cc2)ncc1OC | 476 nM | 57 nM | 310 nM | 75 nM | 
12 | C=CC(=O)Nc1ccccc1-n1ccc2cnc(Nc3ccc(N4CCN(C)CC4)cc3)nc21 | 3270 nM | 905 nM |  | 3010 nM | IC50 [22]: 2040 nM
13 | CN1CCN(c2ccc(Nc3ncc(Cl)c(Nc4ccccc4NC(=O)CCl)n3)cc2)CC1 | 206 nM | 31 nM | 376 nM | 25 nM | Activity [17]: Active; Activity [19]: inactive; Activity [20]: inactive; IC50 [21]: 178 nM; Activity [18]: Active; Activity [6]: Active; Activity [23]: Active; IC50 [22]: 10 nM; inhibition [16]: Active
14 | C=CC(=O)Oc1ccccc1Nc1nc(Nc2cccc(N3CCOCC3)c2)ncc1Cl |  |  | 839 nM | 3.2 nM | inhibition [16]: Active
15 | C=CC(=O)Oc1ccccc1Nc1nc(Nc2ccc(N3CCN(C)CC3)cc2)ncc1Cl | 234 nM | 44 nM | 555 nM | 3.3 nM | 
16 | Cn1c(=O)n(-c2ccc(C(C)(C)C#N)cc2)c2c3cc(-c4cnc5ccccc5c4)ccc3ncc21 [DACTOLISIB] |  |  |  |  | IC50 [6]: 1000 nM
17 | C=CC(=O)Nc1ccccc1Oc1nc(Nc2cnn(C)c2)ncc1Cl | 2940 nM | 308 nM | 859 nM | 7.3 nM | IC50 [21]: 1020 nM; IC50 [22]: 179 nM
18 | C=CC(=O)Nc1ccccc1Oc1nc(Nc2cnn(C3CCOCC3)c2)ncc1Cl |  | 69 nM | 719 nM | 4.6 nM | 
19 | C=CC(=O)Nc1ccccc1Oc1nc(Nc2ccc(N3CCN(C)CC3)cc2)ncc1C | 385 nM | 113 nM | 357 nM | 92 nM | 
20 | Cn1cnc2c(F)c(Nc3ccc(Br)cc3Cl)c(C(=O)NOCCO)cc21 [SELUMETINIB] |  | 100 nM | > 10000 nM |  | IC50 [1]: 64.2 nM; IC50 [5]: 15 nM; IC50 [8]: 117 nM
21 | C=CC(=O)Oc1ccccc1Nc1nc(Nc2ccc(N3CCOCC3)cc2)ncc1Cl | 423 nM | 56 nM | 745 nM | 4.4 nM | Activity [17]: Active; Activity [19]: inactive; Activity [20]: inactive; IC50 [21]: 390 nM; Activity [18]: Active; IC50 [22]: 47 nM
22 | CCC(=O)Nc1ccccc1Nc1nc(Nc2ccc(N3CCN(C)CC3)cc2)ncc1Cl |  |  | 9 nM | 1630 nM | IC50 [1]: 73 nM; IC50 [12]: 426 nM; IC50 [13]: 263 nM; IC50 [5]: 247 nM; IC50 [7]: 363 nM; IC50 [8]: 54 nM; inhibition [16]: inactive
23 | C=CC(=O)Nc1ccccc1Oc1ccnc(Nc2ccc(N3CCN(C)CC3)cc2)n1 | 1930 nM |  | 1400 nM | 950 nM | 

Source: ChEMBL document CHEMBL4118021, “Studies of TAK1-centered polypharmacology with novel covalent TAK1 inhibitors” (Bioorg Med Chem, 2017)
